According to ChEMBL document CHEMBL1641418, “Discovery of isoindoline and tetrahydroisoquinoline derivatives as potent, selective PPARδ agonists” (Bioorg Med Chem Lett, 2011):

What was measured:
[1] = target: T1, Peroxisome proliferator-activated receptor delta (Homo sapiens, UniProt Q03181); test: Agonist activity at Gal4-fused human PPARdelta […] binding domain expressed in HEK293 cells by luciferase reporter gene assay; type: cell-based
T1 sequence (Q03181 whole entry): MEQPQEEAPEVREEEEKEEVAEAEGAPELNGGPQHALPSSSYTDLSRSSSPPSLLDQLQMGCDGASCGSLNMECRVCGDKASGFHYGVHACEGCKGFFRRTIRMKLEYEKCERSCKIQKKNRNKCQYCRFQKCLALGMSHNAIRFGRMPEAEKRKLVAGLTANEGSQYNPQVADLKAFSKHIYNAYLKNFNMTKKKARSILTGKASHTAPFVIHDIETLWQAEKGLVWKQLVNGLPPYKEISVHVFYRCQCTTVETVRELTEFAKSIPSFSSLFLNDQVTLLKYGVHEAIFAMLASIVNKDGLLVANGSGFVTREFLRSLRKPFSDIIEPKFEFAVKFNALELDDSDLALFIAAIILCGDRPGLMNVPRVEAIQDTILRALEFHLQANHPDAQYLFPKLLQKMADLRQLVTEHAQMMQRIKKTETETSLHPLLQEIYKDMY

[2] = Lipophilicity, log D of the compound; type: physicochemical; details: octanol/water
[3] = target: T2, Peroxisome proliferator-activated receptor alpha (Homo sapiens, UniProt Q07869); test: Agonist activity at Gal4-fused human PPARalpha […] binding domain expressed in HEK293 cells by luciferase reporter gene assay; type: cell-based
T2 sequence (Q07869 whole entry): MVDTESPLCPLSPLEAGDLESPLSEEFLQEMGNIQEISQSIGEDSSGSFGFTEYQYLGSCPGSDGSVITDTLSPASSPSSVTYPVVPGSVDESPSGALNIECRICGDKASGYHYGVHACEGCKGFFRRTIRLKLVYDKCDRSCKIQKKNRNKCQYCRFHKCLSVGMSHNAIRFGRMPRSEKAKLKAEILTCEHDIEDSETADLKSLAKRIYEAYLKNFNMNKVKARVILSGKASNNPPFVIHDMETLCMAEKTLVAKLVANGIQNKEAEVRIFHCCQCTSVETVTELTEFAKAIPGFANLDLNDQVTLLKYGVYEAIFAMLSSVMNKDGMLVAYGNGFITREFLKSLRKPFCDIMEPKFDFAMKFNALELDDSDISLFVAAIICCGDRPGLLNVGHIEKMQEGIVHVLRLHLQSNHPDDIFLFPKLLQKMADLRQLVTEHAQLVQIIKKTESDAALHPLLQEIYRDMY

[4] = target: T1, Peroxisome proliferator-activated receptor delta; test: Induction of PPARdelta-mediated PDK4 mRNA upregulation in human myoblast after 24 hrs
Method in brief: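 Myoblasts isolated from human vastus lateralis skeletal muscle by enzymatic digestion, then differentiated into myotubes for 7 days in 2% horse serum. Myotubes were exposed to compound for 24 h, and fold induction of PDK4 mRNA was measured. EC50 was taken from the dose–response curve, with GW501516 run as the reference agonist.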

[5] = target: T3, Peroxisome proliferator-activated receptor gamma (Homo sapiens, UniProt P37231); test: Agonist activity at Gal4-fused human PPARgamma […] binding domain expressed in HEK293 cells by luciferase reporter gene assay; type: cell-based
T3 sequence (P37231 whole entry): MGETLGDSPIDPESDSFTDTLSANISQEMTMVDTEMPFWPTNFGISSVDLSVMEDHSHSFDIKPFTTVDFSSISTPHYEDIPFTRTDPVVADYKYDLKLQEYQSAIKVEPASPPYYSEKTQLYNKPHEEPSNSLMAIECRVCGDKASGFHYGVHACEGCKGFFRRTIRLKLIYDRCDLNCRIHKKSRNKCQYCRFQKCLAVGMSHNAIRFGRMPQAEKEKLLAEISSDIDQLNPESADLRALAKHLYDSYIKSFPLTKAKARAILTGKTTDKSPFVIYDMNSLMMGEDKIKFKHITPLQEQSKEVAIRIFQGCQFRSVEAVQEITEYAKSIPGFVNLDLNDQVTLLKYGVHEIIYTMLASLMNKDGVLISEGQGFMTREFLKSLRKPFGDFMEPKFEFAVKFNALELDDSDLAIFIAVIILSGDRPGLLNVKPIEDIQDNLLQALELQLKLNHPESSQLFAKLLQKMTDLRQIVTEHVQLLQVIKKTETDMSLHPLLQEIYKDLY

| Compound | EC50 [1] | logD [2] | EC50 [3] | EC50 [4] | EC50 [5] |
| --- | --- | --- | --- | --- | --- |
| Cc1cc(CN2CCCC2C(=O)Nc2ccc(Cl)cc2Cl)ccc1OCC(=O)O (stereo not given) | 1600 nM |  |  |  |  |
| Cc1cc(CN2CCC(C(=O)Nc3ccc(Cl)cc3Cl)C2)ccc1OCC(=O)O (stereo not given) | 1000 nM |  |  |  |  |
| Cc1cc(CN2Cc3ccccc3C2C(=O)Nc2cc(Cl)ccc2Cl)ccc1OCC(=O)O (stereo not given) | 320 nM |  |  |  |  |
| Cc1cc(CN2Cc3ccccc3C2C(=O)Nc2ccc(Cl)cc2)ccc1OCC(=O)O (stereo not given) | 2500 nM |  |  |  |  |
| Cc1cc(CN2Cc3ccccc3C2C(=O)Nc2ccccc2)ccc1OCC(=O)O (stereo not given) | > 60000 nM |  |  |  |  |
| Cc1cc(CN2Cc3ccccc3C2C(=O)O)ccc1OCC(=O)O (stereo not given) | > 20000 nM |  |  |  |  |
| Cc1cc(CN2Cc3ccccc3C[C@H]2C(=O)Nc2ccc(Cl)cc2Cl)ccc1OCC(=O)O | 5 nM | 2.4 | 2500 nM | 15 nM | > 20000 nM |
| Cc1cc(CN2Cc3ccccc3C[C@@H]2C(=O)Nc2ccc(Cl)cc2Cl)ccc1OCC(=O)O | 0.5 nM |  | 1250 nM |  | 800 nM |
| Cc1cc(CN2Cc3ccccc3C2C(=O)Nc2ccc(Cl)cc2Cl)ccc1OCC(=O)O (racemic) | 25 nM | 2.6 | > 30000 nM |  | > 30000 nM |
| Cc1cc(CN2CCc3ccccc3C2C(=O)Nc2ccc(Cl)cc2Cl)ccc1OCC(=O)O (racemic) | 10 nM | 2.6 | 6300 nM | 70 nM | 2700 nM |
| Cc1cc(CN2Cc3ncccc3CC2C(=O)Nc2ccc(Cl)cc2Cl)ccc1OCC(=O)O (racemic) | 500 nM |  |  |  |  |
| Cc1cc(CN2Cc3cccnc3CC2C(=O)Nc2ccc(Cl)cc2Cl)ccc1OCC(=O)O (racemic) | 2000 nM |  |  |  |  |
